PMC7810372 (Science Advances, 2021)

Legend:
aldolase in BT-549 cells = experiment: Aldolase activity assay; assay type: cell-based, human; settings: 24 hr treatment
Procedure, shortened: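 Cells (1×10^6 for MDA231) were exposed to test compound for 24 h. Aldolase or GAPDH activity was then measured with a commercial kit following the maker's protocol. Values were normalized to protein concentration and expressed as fold change relative to DMSO.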

[1] = test system: glucose transporter 1, hexokinase II; settings: cited from earlier work
[2] = test system: MDA231 BAX/BAK knockdown (siRNA) cells; experiment: Drug screen and low-throughput cell viability; assay type: cell-based, human; settings: 48 hr treatment, CellTiter-Glo % survival, BAX/BAK KD versus control
MDA231 cells = experiment: Extracellular flux assay, ECAR; assay type: cell-based, human; settings: 2 µM, 24 hrs
Procedure, shortened: (§1)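 Seahorse XF96: cells were seeded for 24 h, then treated for a further 24 h. One hour before the run they were changed to XF Base medium, pH 7.4, with 1 mM L-glutamine. ECAR was read three times at baseline and three times after each sequential injection of glucose (10 mM), oligomycin (1 µM) and 2-DG (50 mM). Readings were protein-normalized, baseline-subtracted and expressed as fold change versus DMSO.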

BT-549 cells = experiment: Extracellular flux assay, ECAR; assay type: cell-based, human; settings: 2 µM, 24 hrs
Procedure, shortened: as §1

HDAC8 = target: T1, HDAC8 (Homo sapiens, UniProt Q9BY41); experiment: HDAC inhibitory assay; assay type: biochemical
T1 sequence (Q9BY41 1-377): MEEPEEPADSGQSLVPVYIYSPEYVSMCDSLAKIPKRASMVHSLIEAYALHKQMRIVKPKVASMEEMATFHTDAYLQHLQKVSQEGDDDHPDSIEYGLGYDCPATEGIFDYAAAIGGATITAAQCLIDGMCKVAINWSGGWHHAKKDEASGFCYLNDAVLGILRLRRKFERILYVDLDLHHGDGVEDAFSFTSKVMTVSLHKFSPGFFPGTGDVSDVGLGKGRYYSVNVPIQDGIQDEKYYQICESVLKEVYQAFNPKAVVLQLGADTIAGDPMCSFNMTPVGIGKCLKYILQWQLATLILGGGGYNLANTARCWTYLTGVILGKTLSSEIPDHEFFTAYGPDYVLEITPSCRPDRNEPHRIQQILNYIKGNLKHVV

HDAC7 = target: T2, HDAC7 (Homo sapiens, UniProt Q8WUI4); experiment: HDAC inhibitory assay; assay type: biochemical
T2 sequence (Q8WUI4 1-952): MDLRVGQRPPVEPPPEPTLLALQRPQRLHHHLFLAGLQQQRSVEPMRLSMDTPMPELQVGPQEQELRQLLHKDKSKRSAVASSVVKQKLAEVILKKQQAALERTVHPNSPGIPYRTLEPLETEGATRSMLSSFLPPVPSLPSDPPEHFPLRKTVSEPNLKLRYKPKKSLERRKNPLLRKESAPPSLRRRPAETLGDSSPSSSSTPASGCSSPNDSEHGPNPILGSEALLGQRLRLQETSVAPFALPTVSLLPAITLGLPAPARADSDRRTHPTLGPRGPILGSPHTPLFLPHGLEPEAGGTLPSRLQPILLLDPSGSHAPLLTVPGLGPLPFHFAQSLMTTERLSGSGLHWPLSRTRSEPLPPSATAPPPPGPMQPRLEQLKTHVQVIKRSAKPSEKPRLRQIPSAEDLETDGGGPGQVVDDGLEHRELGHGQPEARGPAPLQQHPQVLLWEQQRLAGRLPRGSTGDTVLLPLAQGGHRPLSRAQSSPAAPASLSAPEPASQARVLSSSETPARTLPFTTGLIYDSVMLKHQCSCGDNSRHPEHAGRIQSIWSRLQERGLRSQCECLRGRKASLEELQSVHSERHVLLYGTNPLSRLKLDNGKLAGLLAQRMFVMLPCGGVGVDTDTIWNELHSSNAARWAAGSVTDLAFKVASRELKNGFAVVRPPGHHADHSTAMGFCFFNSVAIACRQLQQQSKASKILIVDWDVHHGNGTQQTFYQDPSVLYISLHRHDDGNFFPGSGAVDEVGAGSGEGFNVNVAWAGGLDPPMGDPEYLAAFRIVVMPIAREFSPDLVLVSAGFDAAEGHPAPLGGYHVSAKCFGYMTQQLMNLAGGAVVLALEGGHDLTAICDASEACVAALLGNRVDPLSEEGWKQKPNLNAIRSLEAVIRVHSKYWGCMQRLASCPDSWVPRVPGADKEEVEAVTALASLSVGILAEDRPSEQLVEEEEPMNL

HDAC6 = target: T3, HDAC6 (Homo sapiens, UniProt Q9UBN7); experiment: HDAC inhibitory assay; assay type: biochemical
T3 sequence (Q9UBN7 1-1215): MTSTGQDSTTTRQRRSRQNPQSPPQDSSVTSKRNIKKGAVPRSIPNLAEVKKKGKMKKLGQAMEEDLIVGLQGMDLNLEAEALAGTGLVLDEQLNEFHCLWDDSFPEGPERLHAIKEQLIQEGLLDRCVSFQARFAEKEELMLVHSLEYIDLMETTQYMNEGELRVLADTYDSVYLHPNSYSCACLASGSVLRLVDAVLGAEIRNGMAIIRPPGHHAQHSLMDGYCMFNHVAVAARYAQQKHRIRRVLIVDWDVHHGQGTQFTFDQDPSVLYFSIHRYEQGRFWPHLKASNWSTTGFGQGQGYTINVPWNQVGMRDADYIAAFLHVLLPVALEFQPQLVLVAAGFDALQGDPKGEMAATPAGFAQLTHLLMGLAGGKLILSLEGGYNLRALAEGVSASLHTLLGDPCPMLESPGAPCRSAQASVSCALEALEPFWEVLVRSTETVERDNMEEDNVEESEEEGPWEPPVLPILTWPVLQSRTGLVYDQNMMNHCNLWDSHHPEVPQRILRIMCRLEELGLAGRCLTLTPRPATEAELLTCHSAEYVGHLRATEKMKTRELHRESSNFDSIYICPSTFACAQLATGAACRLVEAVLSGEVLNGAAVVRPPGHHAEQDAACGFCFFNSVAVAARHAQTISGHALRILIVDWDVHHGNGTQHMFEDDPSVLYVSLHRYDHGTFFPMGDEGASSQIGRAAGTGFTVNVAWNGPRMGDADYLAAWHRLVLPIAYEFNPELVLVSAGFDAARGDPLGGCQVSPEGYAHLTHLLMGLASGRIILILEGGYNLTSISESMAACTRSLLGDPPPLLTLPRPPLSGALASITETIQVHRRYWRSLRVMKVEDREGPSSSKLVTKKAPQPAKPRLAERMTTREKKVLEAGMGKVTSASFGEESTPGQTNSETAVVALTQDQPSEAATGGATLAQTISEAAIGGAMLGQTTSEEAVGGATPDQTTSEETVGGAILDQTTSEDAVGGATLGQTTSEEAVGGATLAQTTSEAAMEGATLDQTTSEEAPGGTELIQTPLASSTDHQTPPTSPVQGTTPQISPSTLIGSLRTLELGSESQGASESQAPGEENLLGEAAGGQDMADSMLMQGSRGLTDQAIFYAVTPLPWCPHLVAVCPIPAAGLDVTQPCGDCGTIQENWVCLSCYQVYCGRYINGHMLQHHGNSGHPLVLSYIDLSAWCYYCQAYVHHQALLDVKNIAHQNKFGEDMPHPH

HDAC1 = HDAC1 (Homo sapiens, UniProt Q13547); experiment: HDAC inhibitory assay; assay type: biochemical
Sequence of HDAC1 (Q13547 whole entry): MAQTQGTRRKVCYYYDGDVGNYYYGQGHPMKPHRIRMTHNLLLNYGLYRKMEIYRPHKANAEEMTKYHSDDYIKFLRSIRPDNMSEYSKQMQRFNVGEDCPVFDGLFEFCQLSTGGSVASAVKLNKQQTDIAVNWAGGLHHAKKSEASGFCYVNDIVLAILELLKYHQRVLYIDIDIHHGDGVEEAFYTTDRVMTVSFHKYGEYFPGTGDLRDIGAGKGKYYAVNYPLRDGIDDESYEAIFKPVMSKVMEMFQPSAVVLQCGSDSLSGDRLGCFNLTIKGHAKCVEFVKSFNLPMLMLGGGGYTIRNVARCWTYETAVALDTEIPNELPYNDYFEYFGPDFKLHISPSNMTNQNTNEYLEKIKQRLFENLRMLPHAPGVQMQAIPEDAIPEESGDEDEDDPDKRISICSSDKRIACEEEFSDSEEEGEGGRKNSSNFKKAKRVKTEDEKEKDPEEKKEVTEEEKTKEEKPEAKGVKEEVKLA

O=C(CCCCCCNC(=O)c1cnc(N(c2ccccc2)c2ccccc2)nc1)NO [ACY-1215]
aldolase enzymatic activity (aldolase in BT-549 cells): reduced aldolase activity

CCCC(CCC)C(=O)O [valproate]
glucose transporter 1 [1]: reduction in the glucose transporter 1
hexokinase II activity [1]: reduction in hexokinase II activity

COc1cc([C@@H]2c3cc4c(cc3[C@@H](O[C@@H]3O[C@@H]5CO[C@@H](C)O[C@H]5[C@H](O)[C@H]3O)[C@H]3COC(=O)[C@H]23)OCO4)cc(OC)c1O [etoposide]
response to apoptosis-inducing agents [2]: broadly resistant

O=C(CCCCCCC(=O)Nc1ccc([C@H]2O[C@@H](CSc3nc(-c4ccccc4)c(-c4ccccc4)o3)C[C@@H](c3ccc(CO)cc3)O2)cc1)NO [tubacin]
extracellular acidification rate (ECAR) (MDA231 cells): reduction
glycolysis and glycolytic capacity (ECAR) (BT-549 cells): confirmed all the above results

O=C(CCCCCCC(=O)Nc1ccccc1)NO [SAHA, suberoylanilide hydroxamic acid]
inhibition of HDAC activity (HDAC8): inhibits the activity
inhibition of HDAC activity (HDAC7): inhibits the activity
inhibition of HDAC activity (HDAC6): inhibits the activity
inhibition of HDAC activity (HDAC1): inhibits the activity

CN(C)CC[C@H](CSc1ccccc1)Nc1ccc(S(=O)(=O)NC(=O)c2ccc(N3CCN(Cc4ccccc4-c4ccc(Cl)cc4)CC3)cc2)cc1[N+](=O)[O-] [ABT-737]
response to apoptosis-inducing agents [2]: broadly resistant

O=C(CCCCCCNC(=O)c1cnc(N(c2ccccc2)c2ccccc2Cl)nc1)NO [ACY-241]
glycolysis and glycolytic capacity (ECAR) (BT-549 cells; 1 µM): confirmed all the above results
